Experimental data as given in paper PMC4233149 (Clinical cancer research : an official journal of the …, 2014).
Marks after values point to notes of the source that are not given here.

Assay: Phase I safety and tolerability, weekly
Type: in vivo, human
Outline: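 Oral weekly dose escalation followed a 3+3 design (planned 90, 135, 200, 300mg, intermediate doses allowed), then a modified toxicity-probability-interval confirmation stage. A DLT was any drug-related CTCAE v3.0 ≥G4 hematological, ≥G3 febrile neutropenia or ≥G3 non-hematological toxicity. Safety visits, glucose, C-peptide and HbA1c monitoring followed a fixed schedule; AEs were graded by CTCAE v3.0.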

[1] = 200mg QW, G3, cycle 1, dose-limiting toxicity

NC1(c2ccc(-c3nc4ccn5c(=O)[nH]nc5c4cc3-c3ccccc3)cc2)CCC1 [MK-2206]
Diarrhea, number of AEs (200mg QW, G3, cycle 1): 0 (0) | Dry skin, number of AEs (200mg QW, G3, cycle 1): 0 (0) | Dysgeusia, number of AEs (200mg QW, G3, cycle 1): 0 (0) | Fatigue, number of AEs (200mg QW, G3, cycle 1): 0 (0) | Nausea, number of AEs (200mg QW, G3, cycle 1): 0 (0) | Pruritus, number of AEs (200mg QW, G3, cycle 1): 0 (0) | Stomatitis, number of AEs (200mg QW, G3, cycle 1): 0 (0) | Vomiting, number of AEs (200mg QW, G3, cycle 1): 0 (0) | Dermatitis acneiform, number of AEs [1]: 1^c (1) | Rash (all rash terms collated), number of AEs [1]: 3^c (3) | Anorexia, number of AEs (250mg QW, G1, all cycles): 0 (0) | Dermatitis acneiform, number of AEs (250mg QW, G1, all cycles): 0 (0) | Diarrhea, number of AEs (250mg QW, G1, all cycles): 0 (0) | Dysgeusia, number of AEs (250mg QW, G1, all cycles): 0 (0) | Fatigue, number of AEs (250mg QW, G1, all cycles): 0 (0) | Nausea, number of AEs (250mg QW, G1, all cycles): 0 (0) | Pruritus, number of AEs (250mg QW, G1, all cycles): 0 (0) | Stomatitis, number of AEs (250mg QW, G1, all cycles): 2 | Vomiting, number of AEs (250mg QW, G1, all cycles): 0 (0) | Anorexia, number of AEs (250mg QW, G1, cycle 1): 0 (0) | Dermatitis acneiform, number of AEs (250mg QW, G1, cycle 1): 0 (0) | Diarrhea, number of AEs (250mg QW, G1, cycle 1): 0 (0) | Dysgeusia, number of AEs (250mg QW, G1, cycle 1): 0 (0) | Fatigue, number of AEs (250mg QW, G1, cycle 1): 0 (0) | Nausea, number of AEs (250mg QW, G1, cycle 1): 0 (0) | Pruritus, number of AEs (250mg QW, G1, cycle 1): 0 (0) | Stomatitis, number of AEs (250mg QW, G1, cycle 1): 1 | Vomiting, number of AEs (250mg QW, G1, cycle 1): 0 (0) | Anorexia, number of AEs (250mg QW, G2, all cycles): 0 (0) | Dermatitis acneiform, number of AEs (250mg QW, G2, all cycles): 0 (0) | Diarrhea, number of AEs (250mg QW, G2, all cycles): 0 (0) | Dry skin, number of AEs (250mg QW, G2, all cycles): 0 (0) | Dysgeusia, number of AEs (250mg QW, G2, all cycles): 0 (0) | Fatigue, number of AEs (250mg QW, G2, all cycles): 0 (0) | Nausea, number of AEs (250mg QW, G2, all cycles): 0 (0) | Pruritus, number of AEs (250mg QW, G2, all cycles): 0 (0) | Rash (all rash terms collated), number of AEs (250mg QW, G2, all cycles): 2 | Stomatitis, number of AEs (250mg QW, G2, all cycles): 0 (0) | Vomiting, number of AEs (250mg QW, G2, all cycles): 0 (0) | Anorexia, number of AEs (250mg QW, G2, cycle 1): 0 (0) | Dermatitis acneiform, number of AEs (250mg QW, G2, cycle 1): 0 (0) | Diarrhea, number of AEs (250mg QW, G2, cycle 1): 0 (0) | Dry skin, number of AEs (250mg QW, G2, cycle 1): 0 (0) | Dysgeusia, number of AEs (250mg QW, G2, cycle 1): 0 (0) | Fatigue, number of AEs (250mg QW, G2, cycle 1): 0 (0) | Nausea, number of AEs (250mg QW, G2, cycle 1): 0 (0) | Pruritus, number of AEs (250mg QW, G2, cycle 1): 0 (0) | Rash (all rash terms collated), number of AEs (250mg QW, G2, cycle 1): 1 | Stomatitis, number of AEs (250mg QW, G2, cycle 1): 0 (0) | Vomiting, number of AEs (250mg QW, G2, cycle 1): 0 (0) | Anorexia, number of AEs (250mg QW, G3, all cycles): 0 (0) | Dermatitis acneiform, number of AEs (250mg QW, G3, all cycles): 0 (0) | Diarrhea, number of AEs (250mg QW, G3, all cycles): 0 (0) | Dry skin, number of AEs (250mg QW, G3, all cycles): 0 (0) | Dysgeusia, number of AEs (250mg QW, G3, all cycles): 0 (0) | Fatigue, number of AEs (250mg QW, G3, all cycles): 0 (0) | Nausea, number of AEs (250mg QW, G3, all cycles): 0 (0) | Pruritus, number of AEs (250mg QW, G3, all cycles): 0 (0) | Rash (all rash terms collated), number of AEs (250mg QW, G3, all cycles): 2^c (2) | Stomatitis, number of AEs (250mg QW, G3, all cycles): 0 (0) | Vomiting, number of AEs (250mg QW, G3, all cycles): 0 (0) | Anorexia, number of AEs (250mg QW, G3, cycle 1): 0 (0) | Dermatitis acneiform, number of AEs (250mg QW, G3, cycle 1): 0 (0) | Diarrhea, number of AEs (250mg QW, G3, cycle 1): 0 (0) | Dry skin, number of AEs (250mg QW, G3, cycle 1): 0 (0) | Dysgeusia, number of AEs (250mg QW, G3, cycle 1): 0 (0) | Fatigue, number of AEs (250mg QW, G3, cycle 1): 0 (0) | Nausea, number of AEs (250mg QW, G3, cycle 1): 0 (0) | Pruritus, number of AEs (250mg QW, G3, cycle 1): 0 (0) | Stomatitis, number of AEs (250mg QW, G3, cycle 1): 0 (0) | Vomiting, number of AEs (250mg QW, G3, cycle 1): 0 (0) | Rash (all rash terms collated), number of AEs (250mg QW, G3, cycle 1, dose-limiting toxicity): 2^c (2) | Anorexia, number of AEs (300mg QW, G1, all cycles): 0 (0) | Dermatitis acneiform, number of AEs (300mg QW, G1, all cycles): 0 (0) | Diarrhea, number of AEs (300mg QW, G1, all cycles): 0 (0) | Dry skin, number of AEs (300mg QW, G1, all cycles): 0 (0) | Dysgeusia, number of AEs (300mg QW, G1, all cycles): 1 (1) | Fatigue, number of AEs (300mg QW, G1, all cycles): 1 (1) | Nausea, number of AEs (300mg QW, G1, all cycles): 1 (1) | Pruritus, number of AEs (300mg QW, G1, all cycles): 0 (0) | Stomatitis, number of AEs (300mg QW, G1, all cycles): 0 (0) | Vomiting, number of AEs (300mg QW, G1, all cycles): 0 (0) | Anorexia, number of AEs (300mg QW, G1, cycle 1): 0 (0) | Dermatitis acneiform, number of AEs (300mg QW, G1, cycle 1): 0 (0) | Diarrhea, number of AEs (300mg QW, G1, cycle 1): 0 (0) | Dry skin, number of AEs (300mg QW, G1, cycle 1): 0 (0) | Dysgeusia, number of AEs (300mg QW, G1, cycle 1): 1 (1) | Fatigue, number of AEs (300mg QW, G1, cycle 1): 1 (1) | Nausea, number of AEs (300mg QW, G1, cycle 1): 1 (1) | Pruritus, number of AEs (300mg QW, G1, cycle 1): 0 (0) | Stomatitis, number of AEs (300mg QW, G1, cycle 1): 0 (0) | Vomiting, number of AEs (300mg QW, G1, cycle 1): 0 (0) | Anorexia, number of AEs (300mg QW, G2, all cycles): 0 (0) | Dermatitis acneiform, number of AEs (300mg QW, G2, all cycles): 0 (0) | Diarrhea, number of AEs (300mg QW, G2, all cycles): 0 (0) | Dry skin, number of AEs (300mg QW, G2, all cycles): 0 (0) | Dysgeusia, number of AEs (300mg QW, G2, all cycles): 0 (0) | Fatigue, number of AEs (300mg QW, G2, all cycles): 0 (0) | Nausea, number of AEs (300mg QW, G2, all cycles): 0 (0) | Pruritus, number of AEs (300mg QW, G2, all cycles): 0 (0) | Rash (all rash terms collated), number of AEs (300mg QW, G2, all cycles): 2 (2) | Stomatitis, number of AEs (300mg QW, G2, all cycles): 1 (1) | Vomiting, number of AEs (300mg QW, G2, all cycles): 0 (0) | Anorexia, number of AEs (300mg QW, G2, cycle 1): 0 (0) | Dermatitis acneiform, number of AEs (300mg QW, G2, cycle 1): 0 (0) | Diarrhea, number of AEs (300mg QW, G2, cycle 1): 0 (0) | Dry skin, number of AEs (300mg QW, G2, cycle 1): 0 (0) | Dysgeusia, number of AEs (300mg QW, G2, cycle 1): 0 (0) | Fatigue, number of AEs (300mg QW, G2, cycle 1): 0 (0) | Nausea, number of AEs (300mg QW, G2, cycle 1): 0 (0) | Pruritus, number of AEs (300mg QW, G2, cycle 1): 0 (0) | Rash (all rash terms collated), number of AEs (300mg QW, G2, cycle 1): 2 (2) | Stomatitis, number of AEs (300mg QW, G2, cycle 1): 1 (1) | Vomiting, number of AEs (300mg QW, G2, cycle 1): 0 (0) | Anorexia, number of AEs (300mg QW, G3, all cycles): 0 (0) | Dermatitis acneiform, number of AEs (300mg QW, G3, all cycles): 0 (0) | Diarrhea, number of AEs (300mg QW, G3, all cycles): 0 (0) | Dry skin, number of AEs (300mg QW, G3, all cycles): 0 (0) | Dysgeusia, number of AEs (300mg QW, G3, all cycles): 0 (0) | Fatigue, number of AEs (300mg QW, G3, all cycles): 0 (0) | Nausea, number of AEs (300mg QW, G3, all cycles): 0 (0) | Pruritus, number of AEs (300mg QW, G3, all cycles): 0 (0) | Rash (all rash terms collated), number of AEs (300mg QW, G3, all cycles): 3^c (3) | Stomatitis, number of AEs (300mg QW, G3, all cycles): 0 (0) | Vomiting, number of AEs (300mg QW, G3, all cycles): 0 (0) | Anorexia, number of AEs (300mg QW, G3, cycle 1): 0 (0) | Dermatitis acneiform, number of AEs (300mg QW, G3, cycle 1): 0 (0) | Diarrhea, number of AEs (300mg QW, G3, cycle 1): 0 (0) | Dry skin, number of AEs (300mg QW, G3, cycle 1): 0 (0) | Dysgeusia, number of AEs (300mg QW, G3, cycle 1): 0 (0) | Fatigue, number of AEs (300mg QW, G3, cycle 1): 0 (0) | Nausea, number of AEs (300mg QW, G3, cycle 1): 0 (0) | Pruritus, number of AEs (300mg QW, G3, cycle 1): 0 (0) | Stomatitis, number of AEs (300mg QW, G3, cycle 1): 0 (0) | Vomiting, number of AEs (300mg QW, G3, cycle 1): 0 (0) | Rash (all rash terms collated), number of AEs (300mg QW, G3, cycle 1, dose-limiting toxicity): 3^c (3) | drug-related headaches, patients (QW schedule, 4/33): 12.1% | drug-related increased alanine aminotransferase levels, patients (QW schedule, 4/33): 12.1% | drug-related pruritus, patients (QW schedule, 4/33): 12.1% | C-peptide level increase during first cycle (range) (QW schedule, 4 patients with increase): 65.7%-166.6 | drug-related stomatitis, patients (QW schedule, 5/33): 15.2% | drug-related decreased appetite, patients (QW schedule, 7/33): 21.2% | time to full resolution of DLTs from onset (QW schedule, 7 of 10 patients with DLTs): 1 to 2 weeks | drug-related vomiting, patients (QW schedule, 8/33): 24.2% | drug-related diarrhea, patients (QW schedule, 9/33): 27.3% | drug-related nausea, patients (QW schedule, 9/33): 27.3% | drug-related rash, patients (QW schedule, 14/33): 42.4% | drug-related fatigue, patients (QW schedule, 15/33): 45.5% | elevated blood glucose levels, patients (QW schedule, 19/33): 57.6% | drug-related AEs, patients (QW schedule, 22/33): 66.7% | post-cycle 1 HbA1c values (QW schedule, all patients assessed): < 7% | G1 hyperglycemia, patients (QW schedule, following 1 cycle, 1/33): 3.0% | DLTs resolved with sequelae of dry skin (QW schedule, of 10 patients with DLTs): 3 patients | patients with increased C-peptide levels during first cycle (QW schedule, patients assessed): 4 of 6 | patients who discontinued for drug-related AEs (QW schedule, G3 rash, G3 complete atrioventricular block, G1 rash (n=1 each)): Three
